# Beta2AR agonist – human beta-2 adrenergic receptor agonism by FAP | P07550 | Am2.2-beta2AR cells, FAP receptor internalization, flow cytometry | response, % (no concentration beside the values) | actives 0.43% (n = 340,000) | AID 504454;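 active means response above a set limit, near 3 SD of response in nonfluorescent compounds, cut at about 42% in these data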
# Mdm2-MdmX inh – human Mdm2/MdmX binding inhibition | O15151+Q00987 | SaOS-2 split-luciferase Mdm2/MdmX complementation, luminescence | inhibition, % at 8 µM | actives 3% (n = 330,000) | AID 485346;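 active means inhibition of at least 50% at 8 µM in the primary screen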
# Target sequence (O15151 whole entry, looked up): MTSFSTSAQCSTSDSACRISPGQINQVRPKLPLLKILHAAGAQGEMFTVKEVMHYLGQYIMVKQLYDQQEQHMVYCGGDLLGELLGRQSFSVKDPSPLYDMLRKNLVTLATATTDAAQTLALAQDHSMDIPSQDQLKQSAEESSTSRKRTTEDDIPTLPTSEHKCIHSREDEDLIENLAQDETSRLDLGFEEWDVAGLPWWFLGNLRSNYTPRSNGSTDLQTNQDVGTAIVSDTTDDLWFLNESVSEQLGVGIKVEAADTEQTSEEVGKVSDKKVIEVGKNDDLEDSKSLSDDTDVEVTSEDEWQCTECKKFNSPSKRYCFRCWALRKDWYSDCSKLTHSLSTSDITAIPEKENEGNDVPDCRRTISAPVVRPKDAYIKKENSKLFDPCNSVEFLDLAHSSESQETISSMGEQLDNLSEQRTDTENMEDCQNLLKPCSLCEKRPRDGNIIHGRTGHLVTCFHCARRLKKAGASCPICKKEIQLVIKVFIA
# Target sequence (Q00987 whole entry, looked up): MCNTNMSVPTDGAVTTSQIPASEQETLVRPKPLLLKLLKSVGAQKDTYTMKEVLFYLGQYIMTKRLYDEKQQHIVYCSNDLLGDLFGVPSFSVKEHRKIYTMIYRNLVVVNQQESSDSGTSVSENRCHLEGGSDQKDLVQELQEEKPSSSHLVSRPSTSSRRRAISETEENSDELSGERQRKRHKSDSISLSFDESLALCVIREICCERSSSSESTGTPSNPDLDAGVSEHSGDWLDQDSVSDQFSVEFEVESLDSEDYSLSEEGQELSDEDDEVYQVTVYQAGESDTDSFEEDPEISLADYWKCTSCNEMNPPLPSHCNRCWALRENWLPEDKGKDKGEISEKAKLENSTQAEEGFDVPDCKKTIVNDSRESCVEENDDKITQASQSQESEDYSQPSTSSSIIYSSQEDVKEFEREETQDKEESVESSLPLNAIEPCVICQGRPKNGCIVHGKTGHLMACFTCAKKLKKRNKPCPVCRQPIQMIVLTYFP
# XBP1 UPR activ – activators of adaptive arm of unfolded protein response (XBP1) | activation, % at 20 µM | AID 463104 | CHO-XBP1 luciferase reporter, IRE1-XBP1 UPR activation, luminescence; percent of tunicamycin response, DMSO as zero | actives 0.33% (n = 330,000);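 active means versus positive control, 20 µM dose yields 30% or more activation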;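 further: 100% = tunicamycin at 10 µg/mL and 0% = DMSO only wells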
#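 Material: CHO cell line with stable XBP1 luciferase reporter; schedule: 16-18 h cell attachment at 37 °C, then 6 h compound exposure; signal: glow luminescence from Steady-Glo reagent; medium: serum-containing F12 medium, 10% FBS; benchmarks: tunicamycin 10 µg/mL and vehicle-only wells; read-out: percent activation relative to tunicamycin reference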
# CHOP UPR activ – activators of apoptotic arm of unfolded protein response (CHOP). CHO-CHOP luciferase reporter, UPR activation, luminescence; percent of tunicamycin response over DMSO baseline. activation, % at 10 µM. actives 0.34% (n = 330,000). AID 449763;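 active means at 10 µM dose, activation of 40% or more, normalized to positive control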;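 further: 100% = tunicamycin at 10 µg/mL and 0% = DMSO alone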
#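 Dosing – one dose, 10 µM in 0.5% DMSO · System – CHO-CHOP cells, stable luciferase reporter of PERK-eIF2a-CHOP signalling · Input – 500 cells/well · Control set – tunicamycin 10 µg/mL final as positive, DMSO-only wells as negative · Timing – 6 h compound treatment, 37 °C · Measure – % activation vs tunicamycin · Technique – luminescence read with Steady-Glo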
# Dynein cargo inh – dynein cargo transport inhibition. 3617.4 mouse cells, GR-EGFP nuclear translocation imaging; test concentration mostly 20 µM; stimulated with dexamethasone, 1 µM; stronger effect = lower value. z-score, hits read low. actives 0.47% (n = 220,000). AID 1381;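 active means plate z-score of nuclear minus cytoplasmic receptor signal below a set negative limit, without overly bright fluorescence or cell loss, cut at about -3.5 in these data, passing the limit was not always enough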;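 further: z-score of nuclear minus cytoplasmic ring GR-EGFP intensity difference per well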
#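 Schedule: 48 h induction, then 1 h compound, then 30 min agonist, 37 °C. Buffer or medium: tetracycline-free induction medium containing charcoal-stripped FBS. Reagent: 1.0 µM final dexamethasone stimulus. Evaluation: nuclear versus cytoplasmic GR-EGFP signal, averaged per well. Signal: high-content fluorescence imaging after fixation.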
# Mdm2 ligase inh – inhibitors of human Mdm2 E3 ubiquitin ligase; Q00987; cell-based MDM2 ubiquitination luciferase reporter, 2 h; 0 = plate control, 100 = twice control, blank-subtracted; signal enhancement, % at 5 µM; actives 0.11% (n = 210,000); AID 1230;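 active means signal enhancement of 30% or more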;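 further: luminescence tracks abundance of the self-degrading MDM2-luciferase fusion protein; higher signal means inhibition of MDM2 E3 ligase activity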
#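 Assay system: stable mammalian line carrying autodegrading MDM2–luciferase fusion reporter; Input: 2000 cells in each well; Compound dosing: single-point 5 µM; Schedule: 2 h compound exposure at 37 °C; Signal: SteadyLite luciferase luminescence after 15 min room-temperature reagent incubation; Evaluation: % luminescence enhancement versus blank-corrected plate control mean; Benchmarks: plate controls and plate blanks.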
# CHOP UPR conf – confirmation of apoptotic unfolded protein response (CHOP) activators; shares compounds with CHOP UPR activ; CHO-CHOP cells, CHOP-luciferase reporter luminescence; percent of tunicamycin response, DMSO as zero; activation, % at 10 µM; actives 64% (n = 1,000); in the data active means activation above about 33%;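 further: 0% = DMSO wells and 100% = tunicamycin 10 µg/mL wells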
# UPR XBP1 confirm – confirmation of adaptive unfolded protein response (XBP1) activators | shares compounds with XBP1 UPR activ | CHO-XBP1 IRE1-XBP1 luciferase reporter, luminescence | activation, % at 20 µM | actives 63% (n = 1,000) | AID 485299;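 active means reporter signal at least 30% of the positive control's activation in two or more of four replicate wells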;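 further: plate controls were DMSO negative control for no effect and tunicamycin 10 µg/mL positive control for full effect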
# Mdm2 MdmX conf – confirmation of human Mdm2/MdmX interaction inhibitors. Mdm2-MdmX binding, luminescent assay. actives 55% (n = 10,000). inhibition, % at 8 µM. shares compounds with Mdm2-MdmX inh. AID 489028; in the data active means inhibition above about 40%
# Full FLuc ctr – full-length luciferase inhibition in Mdm2/MdmX counter-screen. shares compounds with Mdm2-MdmX inh. SaOS-2 full-length luciferase counterscreen, luminescence. inhibition, % at 8 µM. actives 77% (n = 6,200). AID 504607;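 active means mean inhibition at 8 µM reaching about 37%, which flags the compound as non-specific, limit read from the data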;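 further: p53-null SaOS-2 cells with luciferase driven by a doxycycline-inducible promoter; compound on cells about two nights before reading with doxycycline added after day one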
# * marks the source's active call; other numbers are inactive results; / = no result shown. In the library only some 3.7% were active in any assay of this set; here they are far more common.
SMILES,Beta2AR agonist,Mdm2-MdmX inh,XBP1 UPR activ,CHOP UPR activ,Dynein cargo inh,Mdm2 ligase inh,CHOP UPR conf,Mdm2 MdmX conf,Full FLuc ctr,others
COc1ccc(CNC(=O)COc2ccc(C(=O)c3ccc(F)cc3)cc2)cc1,1,61*,4,56*,-1.1,3,-2,47*,89*,
CC(=O)Nc1ccc(S(=O)(=O)NC2CCS(=O)(=O)C2)cc1Cl (stereo unspecified),6,-7,0,0,0.6,-9,/,/,/,
Oc1c(Br)cc(Br)cc1C=Nc1cccc2ncccc12,19,48,1,-2,/,/,/,/,/,
Cc1sc2ncnc(N3CCC(C(=O)Nc4ccc(OC(F)F)c(Cl)c4)CC3)c2c1C,9,27,1,1,/,/,/,/,/,
O=C(Nc1ccc(Br)cc1)c1cc(-c2ccncc2)nc2ccccc12,1,62*,122*,67*,/,/,29,51*,45*,UPR XBP1 confirm=105*
c1ccc(-c2nc(N3CCCCCC3)c3ccccc3n2)nc1,1,84*,0,82*,0.099,-5,31,86*,21,
COC(=O)c1ccc2c(=O)n(CC3CCCO3)c(SCC(=O)Nc3ccc(OC)cc3OC)nc2c1 (stereo unspecified),-1,-6,-1,3,0.25,/,/,/,/,
C[C@@H]1CN([C@H](C)CO)C(=O)c2cc(NC(=O)Nc3ccc(C(F)(F)F)cc3)ccc2O[C@H]1CN(C)Cc1ccc(Cl)c(Cl)c1,-1,98*,19,184*,/,/,60*,47*,20,
FC(F)(F)c1nc2ccccc2n2c(-c3ccc(Cl)cc3)nnc12,14,96*,47*,13,-0.57,-3,/,96*,41*,UPR XBP1 confirm=54*
CCCCC(CC)CN=C(N)NC(N)=NCCCCCCN=C(N)NC(N)=NCC(CC)CCCC (stereo unspecified),-552,99*,1,54*,/,/,38*,86*,15,
Cc1nn(Cc2c(Cl)cccc2Cl)c(C)c1NC(=O)c1sc2ccccc2c1Cl,4,53*,65*,49*,0.81,-13,40*,14,/,UPR XBP1 confirm=67*
Cc1cccc(NC(=O)Cc2nc(-c3c[nH]c(C(=O)N4CCCC4)c3)cs2)c1,4,35,2,5,/,/,/,/,/,
Clc1cccc(-c2nc(-c3ccc(-c4nn[nH]n4)cc3)no2)c1,5,-45,2,5,/,/,/,/,/,
Cc1cc(C(=O)c2ccc(Cl)cc2)c(NC(=O)CCl)s1,7,67*,7,50*,-3.4,-16,46*,6,/,
CCCOc1ccccc1N1C(=O)CC(N(O)c2ccccc2)C1=O (stereo unspecified),7,3,4,3,-0.27,-8,/,/,/,
O=C(Nc1nc(-c2ccccn2)cs1)c1ccc(Cl)s1,-18,70*,11,90*,0.11,-2,126*,80*,24,
C/C(=N\NC(=O)c1cccc2ccccc12)c1ccccn1,10,96*,1,332*,/,/,339*,38,30,
COc1cccc(/C=N/Nc2nc(Nc3ccccc3)nc(-n3nc(C)cc3C)n2)c1O,11,57*,10,93*,0.66,-32,95*,23,/,
O=C(NCc1ccncc1)c1cn(-c2ccccc2)nc1-c1cccnc1,-10,10,-2,1,-0.76,-9,/,/,/,
c1cc(SC2CCCCC2)cc(-c2nc3cnccn3c2NC2CCCCC2)c1,50*,89*,196*,8,/,/,/,29,/,UPR XBP1 confirm=171*
CCOC(=O)Cn1c(S(=O)(=O)Cc2ccccc2Cl)nc(-c2ccccc2)c1-c1ccccc1,12,33,-1,6,-0.1,-10,/,/,/,
COc1cc(/C=C/[N+](=O)[O-])ccc1OC(=O)c1cc2ccccc2oc1=O,54*,51*,-10,120*,/,/,-4,3,/,
CCOc1ccc(S(=O)(=O)N2CCOCC2)cc1NC(=O)CN1C(=O)NC(C)(c2ccccc2)C1=O (stereo unspecified),-4,4,0,0,/,/,/,/,/,
C/C(=N\NC(=O)c1ccccc1OCc1ccc(F)cc1)c1ccccn1,36,93*,18,109*,/,/,99*,53*,45*,
Nc1c(-c2ccc(Cl)cc2)cnc2c(-c3ccc(F)cc3)cnn12,5,-90,6,5,/,/,/,/,/,
COc1ccccc1NC(=S)NCCc1c[nH]c2ccccc12,6,21,1,3,0.4,5,/,/,/,

# Screens as filed in PubChem BioAssay.
